Values after ≈ are worked out from the molar mass of the structure shown. Numbered stars: 1 amine (or outer) side, 2 acyl side, 3 side chain; on linkers, the order of the positions; unused ones are H or OH. Bridge positions count the residues as written; N and C are the ends. Square brackets hold non-standard residues; d marks the D form. Peptide text beside a SMILES is read from it. * marks the point of attachment. pTerphenylCO(4''-OnC5H11) = CCCCCOc1ccc(-c2ccc(-c3ccc(C(=O)*)cc3)cc2)cc1; Orn(4R-OH,5R-OH) = O=C([C@H](C[C@@H](O)[C@@H](O)N[*:3])N[*:1])[*:2]; hTyr(3S-OH,4S-OH) = N[C@H](C(=O)O)[C@H](O)[C@@H](O)c1ccc(O)cc1; Pro(3S-OH,4S-Me) = C[C@H]1CN[C@H](C(=O)O)[C@H]1O; Hyp = O=C(O)[C@@H]1C[C@@H](O)CN1
Experiments:
Assay type in all cases: functional
[1] = test system: [Candida] intermedia; test: Antifungal activity against Candida intermedia isolated from candidemia patient by AFST-EUCAST microdilution method; conditions: Sungouiella intermedia
[2] = test system: Meyerozyma guilliermondii; test: Antifungal activity against Candida guilliermondii isolated from candidemia patient by AFST-EUCAST microdilution method
[3] = test system: Candida parapsilosis; test: Antifungal activity against Candida parapsilosis isolated from candidemia patient by AFST-EUCAST microdilution method; conditions: Lodderomyces parapsilosis
[4] = Antifungal activity against Candida pulcherrima isolated from candidemia patient by AFST-EUCAST microdilution method; conditions: Metschnikowia pulcherrima
[5] = test system: Candida albicans; test: Antifungal activity against Candida albicans isolated from candidemia patient by AFST-EUCAST microdilution method
[6] = test system: Pichia kudriavzevii; test: Antifungal activity against Candida krusei isolated from candidemia patient by AFST-EUCAST microdilution method
[7] = test system: Wickerhamomyces anomalus; test: Antifungal activity against Candida pelliculosa isolated from candidemia patient by AFST-EUCAST microdilution method; conditions: Hansenula anomala
[8] = test system: Candida tropicalis; test: Antifungal activity against Candida tropicalis isolated from candidemia patient by AFST-EUCAST microdilution method
[9] = test system: Clavispora lusitaniae; test: Antifungal activity against Clavispora lusitaniae isolated from candidemia patient by AFST-EUCAST microdilution method
[10] = test system: Candida dubliniensis; test: Antifungal activity against Candida dubliniensis isolated from candidemia patient by AFST-EUCAST microdilution method
[11] = test system: Yarrowia lipolytica; test: Antifungal activity against Candida lipolytica isolated from candidemia patient by AFST-EUCAST microdilution method
[12] = test system: Diutina rugosa; test: Antifungal activity against Candida rugosa isolated from candidemia patient by AFST-EUCAST microdilution method
[13] = test system: Nakaseomyces glabratus; test: Antifungal activity against Candida glabrata isolated from candidemia patient by AFST-EUCAST microdilution method
[14] = test system: Kluyveromyces marxianus; test: Antifungal activity against Candida kefyr isolated from candidemia patient by AFST-EUCAST microdilution method
[15] = test system: Pichia kudriavzevii; test: Antifungal activity against Candida krusei ATCC 6258 isolated from candidemia patient by AFST-EUCAST microdilution method
Method in brief: (§1)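 Designated quality-control strain included on every testing occasion and run by the AFST-EUCAST broth microdilution reference procedure (EDef 7.1) alongside the clinical isolates. Its MICs were checked against the reference range for EUCAST-evaluated drugs. Pure standard compounds were used: azoles, amphotericin B, flucytosine and echinocandins.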

[16] = test system: Candida parapsilosis; test: Antifungal activity against Candida parapsilosis ATCC 22019 isolated from candidemia patient by AFST-EUCAST microdilution method; conditions: Lodderomyces parapsilosis; method in brief: as §1

Structure (SMILES): C[C@@H]1[C@H](O)[C@@H](C)/C=C/C=C/C=C/C=C/C=C/C=C/C=C/[C@H](O[C@@H]2O[C@H](C)[C@@H](O)[C@H](N)[C@@H]2O)C[C@@H]2O[C@](O)(C[C@@H](O)C[C@@H](O)[C@H](O)CC[C@@H](O)C[C@@H](O)CC(=O)O[C@H]1C)C[C@H](O)[C@H]2C(=O)O [AMPHOTERICIN B]
- MIC [1]: 0.5 µg/mL (≈ 0.541 µM)
- MIC [2]: 0.5 µg/mL (≈ 0.541 µM)
- MIC90 [3]: 0.25 µg/mL (≈ 0.271 µM)
- MIC [4]: 0.12 µg/mL (≈ 0.13 µM)
- MIC [5]: 0.12 µg/mL (≈ 0.13 µM)
- MIC90 [5]: 0.12 µg/mL (≈ 0.13 µM)
- MIC [6]: 0.25 µg/mL (≈ 0.271 µM)
- MIC90 [6]: 0.25 µg/mL (≈ 0.271 µM)
- MIC [7]: 0.25 µg/mL (≈ 0.271 µM)
- MIC [8]: 0.25 µg/mL (≈ 0.271 µM)
- MIC90 [8]: 0.25 µg/mL (≈ 0.271 µM)
- MIC90 [9]: 4 µg/mL (≈ 4.33 µM)
- MIC [10]: 0.06 µg/mL (≈ 0.0649 µM)
- MIC [11]: 1 µg/mL (≈ 1.08 µM)
- MIC [12]: 0.12 µg/mL (≈ 0.13 µM)
- MIC [13]: 0.5 µg/mL (≈ 0.541 µM)
- MIC90 [13]: 0.5 µg/mL (≈ 0.541 µM)
- MIC [14]: 0.5 µg/mL (≈ 0.541 µM)

Structure (SMILES): CCCCCOc1ccc(-c2ccc(-c3ccc(C(=O)N[C@H]4C[C@@H](O)[C@@H](O)NC(=O)[C@@H]5[C@@H](O)[C@@H](C)CN5C(=O)[C@H]([C@@H](C)O)NC(=O)[C@H]([C@H](O)[C@@H](O)c5ccc(O)cc5)NC(=O)[C@@H]5C[C@@H](O)CN5C(=O)[C@H]([C@@H](C)O)NC4=O)cc3)cc2)cc1 [ANIDULAFUNGIN] ({pTerphenylCO(4''-OnC5H11)}-[Orn(4R-OH,5R-OH)]T[Hyp][hTyr(3S-OH,4S-OH)]T[Pro(3S-OH,4S-Me)]; lactam 1-C)
- MIC [1]: 0.03 µg/mL (≈ 0.0263 µM)
- MIC [2]: 0.5 µg/mL (≈ 0.438 µM)
- MIC [15]: 0.25 µg/mL (≈ 0.219 µM)
- MIC90 [3]: 2 µg/mL (≈ 1.75 µM)
- MIC [4]: 0.03 µg/mL (≈ 0.0263 µM)
- MIC90 [5]: 0.12 µg/mL (≈ 0.105 µM)
- MIC90 [6]: 0.06 µg/mL (≈ 0.0526 µM)
- MIC [7]: 1 µg/mL (≈ 0.877 µM)
- MIC90 [8]: 0.25 µg/mL (≈ 0.219 µM)
- MIC90 [9]: 1 µg/mL (≈ 0.877 µM)
- MIC [10]: 0.03 µg/mL (≈ 0.0263 µM)
- MIC [11]: 0.03 µg/mL (≈ 0.0263 µM)
- MIC [12]: 0.12 µg/mL (≈ 0.105 µM)
- MIC90 [13]: 0.12 µg/mL (≈ 0.105 µM)
- MIC [14]: 16 µg/mL (≈ 14 µM)
- MIC [16]: 0.5 µg/mL (≈ 0.438 µM)

Structure (SMILES): CC[C@H](C)C[C@H](C)CCCCCCCCC(=O)N[C@H]1C[C@@H](O)[C@@H](NCCN)NC(=O)[C@@H]2[C@@H](O)CCN2C(=O)[C@H]([C@H](O)CCN)NC(=O)[C@H]([C@H](O)[C@@H](O)c2ccc(O)cc2)NC(=O)[C@@H]2C[C@@H](O)CN2C(=O)[C@H]([C@@H](C)O)NC1=O [CASPOFUNGIN]
- MIC [1]: 0.03 µg/mL (≈ 0.0274 µM)
- MIC [2]: 1 µg/mL (≈ 0.915 µM)
- MIC [15]: 0.5 µg/mL (≈ 0.457 µM)
- MIC90 [3]: 2 µg/mL (≈ 1.83 µM)
- MIC [4]: 0.03 µg/mL (≈ 0.0274 µM)
- MIC [5]: 0.12 µg/mL (≈ 0.11 µM)
- MIC90 [5]: 0.12 µg/mL (≈ 0.11 µM)
- MIC [6]: 0.5 µg/mL (≈ 0.457 µM)
- MIC90 [6]: 0.12 µg/mL (≈ 0.11 µM)
- MIC [7]: 0.03 µg/mL (≈ 0.0274 µM)
- MIC90 [8]: 0.25 µg/mL (≈ 0.229 µM)
- MIC90 [9]: 1 µg/mL (≈ 0.915 µM)
- MIC [10]: 0.25 µg/mL (≈ 0.229 µM)
- MIC [11]: 0.12 µg/mL (≈ 0.11 µM)
- MIC [12]: 0.25 µg/mL (≈ 0.229 µM)
- MIC90 [13]: 1 µg/mL (≈ 0.915 µM)
- MIC [14]: 8 µg/mL (≈ 7.32 µM)
- MIC [16]: 2 µg/mL (≈ 1.83 µM)

Structure (SMILES): OC(Cn1cncn1)(Cn1cncn1)c1ccc(F)cc1F [FLUCONAZOLE]
- MIC [1]: 1 µg/mL (≈ 3.27 µM)
- MIC90 [3]: 4 µg/mL (≈ 13.1 µM)
- MIC90 [5]: 0.5 µg/mL (≈ 1.63 µM)
- MIC [6]: 32 µg/mL (≈ 104 µM)
- MIC90 [6]: 32 µg/mL (≈ 104 µM)
- MIC [7]: 2 µg/mL (≈ 6.53 µM)
- MIC90 [8]: 2 µg/mL (≈ 6.53 µM)
- MIC90 [9]: 4 µg/mL (≈ 13.1 µM)
- MIC [10]: 0.12 µg/mL (≈ 0.392 µM)
- MIC [12]: 2 µg/mL (≈ 6.53 µM)
- MIC90 [13]: 16 µg/mL (≈ 52.2 µM)
- MIC [14]: 0.12 µg/mL (≈ 0.392 µM)

From ChEMBL document CHEMBL1629658, “A 10-year survey of antifungal susceptibility of candidemia isolates from intensive care unit patients in Greece” (2009)
